Results reported in ChEMBL document CHEMBL1154882, “Hydrogenative desulphurization of thienopyrrolizinones: an easy and selective access to (Z)-phenethylidenepyrrolizinones with in vitro cytotoxic activity” (Eur J Med Chem, 2010).

Legend:
[1] = test system: KB; test: Cytotoxicity against human KB cells assessed as growth inhibition at 10 uM after 72 hrs by MTS assay; assay type: functional
Method in brief: (§1)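 KB cells plated at 650 cells/well, treated 24 h later with compounds in DMSO at 10^-5 or 10^-6 M, in triplicate. Controls got DMSO at 1% final volume; taxotere 2.5×10^-10 M served as reference. After 72 h exposure, MTS reagent added for 3 h at 37 °C and absorbance read at 490 nm. Results given as percent inhibition of proliferation relative to control OD.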

[2] = test system: KB; test: Cytotoxicity against human KB cells assessed as growth inhibition after 72 hrs by MTS assay; assay type: functional, cell-based
Method in brief: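 KB cells seeded at 650 cells/well and dosed 24 h later with DMSO solutions (1% final DMSO, also given to controls) over a range starting at 0.5 nM. After 72 h exposure, MTS added for 3 h at 37 °C and A490 read. Proliferation inhibition taken versus control OD. IC50 (50% inhibition) determined in separate duplicate for compounds giving over 80% inhibition at 10^-6 M.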

[3] = test system: KB; test: Cytotoxicity against human KB cells assessed as growth inhibition at 1 uM after 72 hrs by MTS assay; assay type: functional; method in brief: as §1
[4] = Inhibition of tubulin

IC50 [4]	SMILES	inhibition at 10 µM [1]	IC50 [2]	inhibition at 1 µM [3]
	COc1ccc(/C(C)=C2/CC(=O)c3cccn32)cc1O	95%	70 nM	91%
	COc1ccc(/C(C)=C2/CC(=O)c3cccn32)cc1	78%		1%
	C/C(=C1\CC(=O)c2cccn21)c1ccc(Cl)cc1	0%		0%
	CC(C)C1CC(=O)c2cccn21 (configuration not stated)	0%		0%
2900 nM	COc1ccc(-c2csc3c2-n2cccc2C3=O)cc1O	86%	5.7 nM	86%
	COc1ccc(-c2csc3c2-n2cccc2C3=O)cc1	84%	50 nM	92%
	CC(=O)O[C@@]12CO[C@@H]1C[C@H](O)[C@@]1(C)C(=O)[C@H](O)C3=C(C)[C@@H](OC(=O)[C@H](O)[C@@H](NC(=O)OC(C)(C)C)c4ccccc4)C[C@@](O)([C@@H](OC(=O)c4ccccc4)[C@H]21)C3(C)C [DOCETAXEL]		0.4 nM	
